In all, about 2,000 compounds went through this assay and about 10 (0.5%) were called active.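 Rule for the calls: active = inhibition above 30%; inactive = the rest.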 The list comes from a sample in which actives are over-represented; it also holds similar structures and randomly drawn compounds. Residues, ends and D or L forms follow the SMILES beside them.
The compounds below were run against Protein-arginine deiminase type-4 (Homo sapiens) (UniProt Q9UM07) (assay: human PAD4 inhibitors, primary screen, biochemical, fluorescence polarization (AID 463073;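 note: 0% = PAD4 with DMSO and 100% = wells lacking PAD4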)). Conditions: recombinant PAD4, RFA probe fluorescence polarization; at 5 µM; hits give high values.
Chain of Protein-arginine deiminase type-4 (Homo sapiens) (Q9UM07 whole entry, looked up): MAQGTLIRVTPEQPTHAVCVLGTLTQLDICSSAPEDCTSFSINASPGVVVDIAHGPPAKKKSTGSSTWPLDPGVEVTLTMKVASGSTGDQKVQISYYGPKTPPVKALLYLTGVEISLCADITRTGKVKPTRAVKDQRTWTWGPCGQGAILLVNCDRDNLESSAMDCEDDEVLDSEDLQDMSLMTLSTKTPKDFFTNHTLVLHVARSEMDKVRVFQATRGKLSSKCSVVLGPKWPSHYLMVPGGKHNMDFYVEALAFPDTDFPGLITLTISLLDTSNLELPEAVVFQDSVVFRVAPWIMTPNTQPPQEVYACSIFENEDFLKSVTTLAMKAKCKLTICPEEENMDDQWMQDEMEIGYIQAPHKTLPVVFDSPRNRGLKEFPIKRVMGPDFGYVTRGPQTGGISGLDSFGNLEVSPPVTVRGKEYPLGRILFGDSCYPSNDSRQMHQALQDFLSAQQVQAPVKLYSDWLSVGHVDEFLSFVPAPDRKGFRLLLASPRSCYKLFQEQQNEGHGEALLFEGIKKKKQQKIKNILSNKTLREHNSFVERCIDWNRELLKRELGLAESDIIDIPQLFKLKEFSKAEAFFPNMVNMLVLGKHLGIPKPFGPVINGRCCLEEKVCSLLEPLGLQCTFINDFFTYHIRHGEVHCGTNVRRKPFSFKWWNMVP
Summary of the method: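 system = recombinant PAD4 | amount = PAD4 at 2 µM in dispensed buffer, before additions | incubation = 30 min 25 °C preincubation, 5 h 37 °C labeling | measured by = FP, ex 525 nm, em 598 nm | replication = single well per compound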

Row | SMILES | inhibition
1 | Cc1ccsc1/C=C/C1=NCCCN1C | 1.68% (inactive)
2 | COc1ccc(-c2nc(C)c(C(C)=O)n2O)cc1OC | 2.19% (inactive)
3 | COc1ccc2c(c1)C(=O)CC(c1ccccc1F)O2 (configuration not stated) | -3.92% (inactive)
4 | COc1ccc(OC)c(C(=O)c2coc3ccc(O)cc23)c1 | -2.55% (inactive)
5 | COc1ccc(N2CCN(C(=S)NCc3ccccc3)CC2)cc1 | -1.38% (inactive)
6 | COC(=O)c1ccc2c(c1)C(=O)/C(=C/c1ccc(O)cc1)O2 | 2.19% (inactive)
7 | Cc1ccnc(NS(=O)(=O)c2ccc(N)cc2)n1 | 1.25% (inactive)
8 | CC(C)Cc1cc(C(=O)N2CCC(N3CCC(C(=O)N4CCCC4)CC3)CC2)n[nH]1 | 1.19% (inactive)
9 | COC(=O)c1[nH]c(=O)c2ccccc2c1O | 66.5% (active)
10 | CC12CCC(C(=O)Nc3ccccc3Br)(C/C1=N\O)C2(C)C (configuration not stated) | 2.8% (inactive)
11 | CC(C)OC(=O)C1C(=O)CC(C)(O)C(C(=O)OC(C)C)C1c1cccc(O)c1 (configuration not stated) | 2.73% (inactive)
12 | CCOc1cc2c3c(c1)C(C)=CC(C)(C)N3C(=O)C2=O | -0.07% (inactive)
13 | CC1(C)CC(C(CC(=O)N2CCCC2)Cc2ccccc2)CCO1 (configuration not stated) | -1.3% (inactive)
14 | Cc1ccc(CSCC(=O)N2CCCC2)cc1 | 0.78% (inactive)
15 | N#CCC(N)=C(C#N)C#N | 0.67% (inactive)
16 | COc1ccc(-c2[nH]ncc2CN(C)C(C)c2ccon2)c(OC)c1 (configuration not stated) | 4.74% (inactive)
17 | CCOC(=O)C1C(=O)OC(C)(C)C1C(C)C(=O)c1ccc(C)cc1 (configuration not stated) | -0.2% (inactive)
18 | CCOc1cccc(N2C(=O)CC(N(CCc3ccc(OC)c(OC)c3)C(=O)CC)C2=O)c1 (configuration not stated) | 4.11% (inactive)
19 | C#C[C@]1(O)CC[C@H]2[C@@H]3CCC4=C(CCC(=O)C4)[C@H]3CC[C@@]21C | 0.19% (inactive)
20 | COc1ccc2c(C=O)cn(C)c2c1 | -2.41% (inactive)
21 | O=C(c1ccccc1)N1CCN(C(=O)c2ccccc2)CC1 | -0.13% (inactive)

Row | SMILES | inhibition
22 | CC(C)CN1CCN(Cc2ccc3ncccc3c2)CC1CCO (configuration not stated) | 5.67% (inactive)
23 | CN1C(=O)C(O)(CC(=O)c2ccccc2O)c2cc(Br)ccc21 (configuration not stated) | -1.81% (inactive)
24 | COc1ccc(OC(C)C(=O)Nc2ccccc2F)cc1 (configuration not stated) | -0.2% (inactive)
25 | Cn1cc(CN2CCC(C(=O)N3CCCCC3)CC2)c(-c2ccccc2F)n1 | 4.74% (inactive)
26 | CC(=O)[C@@]1(O)CC[C@H]2[C@@H]3C[C@H](C)C4=CC(=O)C=C[C@]4(C)[C@@]3(F)[C@@H](O)C[C@@]21C | -5.68% (inactive)
27 | Cc1ccc(SCC(=O)Nc2nccs2)cc1 | -3.72% (inactive)
28 | Cc1[nH]c2ccccc2c1C(=O)CN1CCCC1 | -1.81% (inactive)
29 | CCOc1ccc2nc(N/C(N)=N/S(C)(=O)=O)nc(C)c2c1 | -1.87% (inactive)
30 | Cc1ncc([N+](=O)[O-])n1CCO | -2.21% (inactive)
31 | COC(=O)[C@H]1[C@H]2C[C@@H]3c4[nH]c5cc(OC)ccc5c4CCN3C[C@H]2C[C@@H](OC(=O)c2ccc(N)cc2)[C@@H]1OC | 6.06% (inactive)
32 | CCc1cc2c(C)cc(=O)oc2cc1OC(=O)C1CCCN1C(=O)OC(C)(C)C (configuration not stated) | 1.27% (inactive)
33 | COc1ccc(C(C)=O)c2c1OCCO2 | 6.78% (inactive)
34 | CC(=O)NC(CC(C)C)C(=O)NC(Cc1ccccc1)C(N)=O (stereo not drawn) (Ac-Leu-Phe-NH2; configuration not given here) | 1.27% (inactive)
35 | COc1ccc(O)c(C(=O)/C=C/c2cc3ccccc3o2)c1 | 0.93% (inactive)
36 | CCN1C(=O)C(CC(=O)Nc2ccc(OC)cc2)N(CCc2ccc(F)cc2)C1=S (configuration not stated) | 3.71% (inactive)
37 | CCOC(=O)C1=C2c3ccc4ccccc4c3CC(C)(C)N2C(=O)C1=O | 4.17% (inactive)
38 | COc1ccc(C(CC(=O)N2CCOCC2)C(C)C)cc1 (configuration not stated) | 4.61% (inactive)
39 | CCN1CCn2c3c(c4cc(Cl)ccc42)CCCC31 (configuration not stated) | 0.84% (inactive)
40 | Cn1c(=O)c2c(nc(SCCN3CCCCC3)n2C)n(C)c1=O | 4.29% (inactive)
41 | CCOc1ccc(N2C(=O)CNC2=S)cc1 | 0.84% (inactive)
42 | CC(C)NS(=O)(=O)c1ccc(OCC(=O)Nc2cccc(F)c2)cc1 | 2.86% (inactive)

Row | SMILES | inhibition
43 | COc1ccc(CN2CCCC(C(=O)c3ccc(Cl)cc3)C2)cc1Cn1cccn1 (configuration not stated) | -0.23% (inactive)
44 | CCNC(=O)c1sc2cc(C)ccc2c1Cl | 0.99% (inactive)
45 | CC(C)CC(NC(=O)c1cccc(Cl)c1)C(=O)O (configuration not stated) | -0.07% (inactive)
46 | OCC(O)CN1CCN(c2ccccc2)CC1 (configuration not stated) | -2.45% (inactive)
47 | CCOC(=O)C(Cc1cc(C(C)=O)ccc1OC(C)C)C(=O)OCC | 2.78% (inactive)
48 | COC(=O)c1[nH]c2ccc(C)cc2c1NC(=O)CN1CCc2cc(OC)c(OC)cc2C1 | 0.78% (inactive)
49 | COc1cc(C2Nc3ccccc3NC3=C2C(=O)CC(c2ccc(OC)c(OC)c2)C3)ccc1O (configuration not stated) | -5.4% (inactive)
50 | CCn1c(O)c(/C=C2\C=Nc3ccccc32)sc1=O | 6.23% (inactive)
51 | Clc1ccc2c(c1)[C@H]1OCC[C@H]1[C@@H](c1ccco1)N2 | 1.39% (inactive)
52 | CCc1ccc2oc(=O)cc(CN3CCC(C)CC3)c2c1 | -1.47% (inactive)
53 | O=C(NCc1ccc2c(c1)OCO2)c1ccc2c(c1)OCCO2 | 2.19% (inactive)
54 | COc1ccc(C(=O)[C@H]2[C@H]3C(=O)N(c4ccccc4)C(=O)[C@H]3C3C=CC=NN32)cc1 (some centres not stated) | 2.34% (inactive)
55 | COC(=O)[C@@H](N)CS | 2.39% (inactive)
56 | Cc1coc2cc3oc(=O)c(CCC(=O)O)c(C)c3cc12 | 1.74% (inactive)
57 | Cc1ccccc1NC(=O)C1c2ccccc2Oc2ccccc21 | -0.73% (inactive)
58 | COc1ccc(C2NCCC3(O)CCCCC23)c(OC)c1OC (configuration not stated) | -0.4% (inactive)
59 | CS(=O)(=O)c1cccc(C(=O)Oc2ccccc2)c1 | 5.29% (inactive)
60 | Cc1ccc(S(=O)(=O)N[C@@H](Cc2ccccc2)C(=O)CCl)cc1 | 39.7% (active)
61 | CCCCNC(=O)NS(=O)(=O)c1ccc(C)cc1 | 5.34% (inactive)
62 | O=C1C2CC=C(Cl)CC2C(=O)N1CCc1c[nH]c2ccccc12 (configuration not stated) | -0.53% (inactive)
